The values below come from paper PMC3947851 (Bioorganic & medicinal chemistry, 2012).

≈ marks a conversion by molar mass, not a printed value. Structures can show the parent of a compound that is named as a salt.

For data set [1], the target named is T1, SaFtsZ (Staphylococcus aureus, UniProt P0A031).
T1 sequence (P0A031 1-390): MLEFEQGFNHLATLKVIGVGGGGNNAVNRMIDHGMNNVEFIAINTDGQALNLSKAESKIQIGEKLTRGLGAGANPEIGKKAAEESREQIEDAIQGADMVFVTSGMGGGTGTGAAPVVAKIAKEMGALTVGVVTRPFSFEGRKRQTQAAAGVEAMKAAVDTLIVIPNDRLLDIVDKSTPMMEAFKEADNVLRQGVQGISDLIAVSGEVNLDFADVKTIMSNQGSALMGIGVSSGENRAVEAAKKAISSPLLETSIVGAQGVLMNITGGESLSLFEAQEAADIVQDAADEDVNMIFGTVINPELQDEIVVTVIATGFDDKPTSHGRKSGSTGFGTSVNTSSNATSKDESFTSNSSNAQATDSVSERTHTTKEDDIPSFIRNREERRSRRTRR
The data set is described as follows: FtsZ polymerization assay. It counts as biochemical. The settings on record: for Impact on SaFtsZ polymerization (A340) / Stability of compound-induced SaFtsZ polymers to added GDP: compound 40 μg/mL, 1 mM GTP; for Impact on SaFtsZ polymerization (A340): 10 μM SaFtsZ, 25 °C; for Stability of compound-induced SaFtsZ polymers to added GDP: 1 mM GDP added.

Data set [2] deals with microtubule-associated protein (MAP)-rich porcine β-tubulin (Sus scrofa, UniProt P02554). The data set is described as follows: Tubulin polymerization assay. It counts as biochemical. The following applies: tubulin 2 mg/mL. The essentials:
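MAP-rich porcine tubulin (70% tubulin, 30% MAPs) at 2 mg/mL with 1 mM GTP in 80 mM PIPES NaOH (pH 7.0), 2 mM MgCl2, 1 mM EGTA. Test compound 40 μg/mL, paclitaxel 25 μg/mL or nocodazole 10 μg/mL as comparators, or DMSO vehicle. Turbidity (A340) read continuously at 37 °C over 60 min.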

Data set [3] is described as follows: MTT cytotoxicity assay, MDCK. The class given is cell-based, canine. The following applies: dog, MDCK cells. A digest of the protocol: (§1)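 MTT tetrazolium assay in 96-well plates. Cells were grown […] at 37 °C in 5% CO2 and passaged in DMEM. Each well was seeded with 1500 cells, and triplicate wells were exposed continuously to varying concentrations of test compound for four days. MTT was read at the end of day 4, and IC50 was determined.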

Data set [4] can be described thus: MTT cytotoxicity assay, HEK293. It counts as cell-based, human. The settings on record: human, HEK293 cells. A digest of the protocol:
as §1

A further data set deals with HEK293 cells. Nature of the data set: MTT cytotoxicity assay, HEK293. The class given is cell-based, human. The following applies: 10 μM, MTT. A digest of the protocol: as §1
Data set [5] addresses T1, SaFtsZ. The data set is described as follows: FtsZ GTPase assay. The following applies: for Concentration dependence of the impact on SaFtsZ GTPase activity: 10 μM SaFtsZ, Fig. 4. It counts as biochemical.
A further data set concerns S. aureus 8325-4 (MSSA). The data set is described as follows: MIC assay, CLSI broth microdilution, MSSA. The class given is cell-based. The following applies: Staphylococcus aureus, 24 h, read-out: MIC S. aureus 8325-4 (MSSA), lowest concentration at which growth is ≥90% inhibited, CAMH broth, 37 °C.

Sequence of microtubule-associated protein (MAP)-rich porcine β-tubulin (P02554 whole entry): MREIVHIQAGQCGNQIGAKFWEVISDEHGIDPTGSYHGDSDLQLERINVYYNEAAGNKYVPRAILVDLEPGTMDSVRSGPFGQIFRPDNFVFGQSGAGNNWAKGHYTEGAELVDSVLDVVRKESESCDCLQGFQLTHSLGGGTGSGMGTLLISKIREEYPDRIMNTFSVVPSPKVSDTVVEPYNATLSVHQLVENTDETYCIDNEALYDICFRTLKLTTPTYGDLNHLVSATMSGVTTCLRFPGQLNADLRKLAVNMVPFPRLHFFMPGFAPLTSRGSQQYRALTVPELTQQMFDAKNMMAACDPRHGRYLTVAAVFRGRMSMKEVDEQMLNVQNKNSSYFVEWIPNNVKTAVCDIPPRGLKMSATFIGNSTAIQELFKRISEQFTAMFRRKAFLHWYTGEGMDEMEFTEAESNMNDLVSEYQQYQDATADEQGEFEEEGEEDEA
Sequence of microtubule-associated protein (MAP)-rich porcine β-tubulin (P02550 whole entry partner): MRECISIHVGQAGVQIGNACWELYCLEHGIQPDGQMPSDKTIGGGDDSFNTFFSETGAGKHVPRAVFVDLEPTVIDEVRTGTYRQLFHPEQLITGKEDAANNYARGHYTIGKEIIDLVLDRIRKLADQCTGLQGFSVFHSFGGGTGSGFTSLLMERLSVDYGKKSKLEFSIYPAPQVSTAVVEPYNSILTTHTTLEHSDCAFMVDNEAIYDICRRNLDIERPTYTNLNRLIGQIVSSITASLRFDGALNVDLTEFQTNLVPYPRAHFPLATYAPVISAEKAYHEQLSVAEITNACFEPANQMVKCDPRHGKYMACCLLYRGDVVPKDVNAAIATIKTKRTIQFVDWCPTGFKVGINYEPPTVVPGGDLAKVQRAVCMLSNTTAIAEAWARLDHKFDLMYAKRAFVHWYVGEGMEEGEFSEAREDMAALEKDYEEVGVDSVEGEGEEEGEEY

For `COc1ccc2cc3[n+](cc2c1OC)CCc1cc2c(cc1-3)OCO2` [Berberine, berberine, reference compound], the “Impact on SaFtsZ polymerization (A340)” value on SaFtsZ [1] is reported as “did not significantly impact SaFtsZ polymerization”. The same measure, in the same setting: to `COc1cc2cc(-c3cccc(C(C)(C)C)c3)nc(C)c2cc1OC` [Compound 4a, 3-(3-(t-Butyl)phenyl)-6,7-dimethoxy-1-methylisoquino line] belongs “did not significantly impact SaFtsZ polymerization”; to `COc1cc2cc(-c3cccc(-c4ccc(-c5ccccc5)cc4)c3)[n+](C)c(C)c2cc1OC.[I-]` [Compound 5b, 3-([1,1′:4′,1″-Terphenyl]-3-yl)-6,7-dimethoxy-1,2-dimethy lisoquinolin-2-ium iodide], “stimulate SaFtsZ polymerization”.

As to `COc1cc2cc(-c3cccc(-c4ccc(C(C)(C)C)cc4)c3)nc(C)c2cc1OC` [Compound 7a, 3-(4′-(t-Butyl)-[1,1′-biphenyl]-3-yl)-6,7-dimethoxy-1-methylisoquinoline], the “Impact on SaFtsZ polymerization (A340)” value on SaFtsZ [1] is given as “did not significantly impact SaFtsZ polymerization”.

Consider `COc1cc2cc(-c3cccc(-c4ccc(C(C)(C)C)cc4)c3)[n+](C)c(C)c2cc1OC.[I-]` [Compound 7b, 3-(4′-(t-Butyl)-[1,1′-biphenyl]-3-yl)-6,7-dimethoxy-1,2-dimethylisoquinolin-2-ium iodide], for which, on SaFtsZ [1], the “Impact on SaFtsZ polymerization (A340)” value is on record as “stimulate SaFtsZ polymerization” and the “Stability of compound-induced SaFtsZ polymers to added GDP” value (from here on “Stability”) is on record as “stable to the depolymerizing effects of GDP”. In addition, the “Impact on polymerization of porcine β-tubulin (A340)” value (“Impact on polymerization” below) in data set [2] (compound 40 μg/mL, 37 °C) was “neither 7b nor 19a exert a significant impact”. For the compound `COc1cc2cc(-c3cccc(-c4ccccc4)c3)nc(N=C(N)N)c2cc1OC` [Compound 10a, 2-(3-([1,1′-biphenyl]-3-yl)-6,7-dimethoxyisoquinolin-1-yl)guanidine], the IC50 at 4 days in data set [3] and in data set [4] was 2200 to 3500 nM throughout. For `COc1cc2cc(-c3cccc(-c4ccccc4)c3)nc(CN=C(N)N)c2cc1OC` [Compound 13a, 2-((3-([1,1′-biphenyl]-3-yl)-6,7-dimethoxyisoquinolin-1-yl)methyl)guanidine trifluo roacetate], the “Human cell toxicity at the highest concentration tested” value (shortened to “Human cell toxicity”) in the data set on HEK293 cells is recorded as “no significant human cell toxicity”. For `COc1cc2cc(-c3cccc(-c4ccccc4)c3)nc(CCN=C(N)N)c2cc1OC` [Compound 15a, 2-(2-(3-([1,1′-Biphenyl]-3-yl)-6,7-dimethoxyisoquinolin-1-yl)ethyl)guanidine], the “Human cell toxicity” value in the data set on HEK293 cells is recorded as “no significant human cell toxicity”. In addition, the “Impact on SaFtsZ polymerization (A340)” value on SaFtsZ [1] is on record as “stimulate SaFtsZ polymerization”. Besides, the “Concentration dependence of the impact on SaFtsZ GTPase activity” value on SaFtsZ [5] is given as “stimulate GTPase activity at lower concentrations, followed by inhibition at higher concentrations”.

On to `COc1cc2cc(-c3cccc(C(C)(C)C)c3)nc(CN)c2cc1OC` [Compound 16a, (3-(3-(t-Butyl)phenyl)-6,7-dimethoxyisoquinolin-1-yl)methanamine], for which, in the data set with HEK293 cells, the “Human cell toxicity” value was “no significant human cell toxicity”.

In turn, `COc1cc2cc(-c3cccc(C(C)(C)C)c3)nc(CCN)c2cc1OC` [Compound 17a, 2-(3-(3-(t-Butyl)phenyl)-6,7-dimethoxyisoquinolin-1-yl)ethanamine] showed a half-maximal inhibitory concentration (IC50) at 4 days in data set [3] of 2200 to 3500 nM. For the same compound, the IC50 at 4 days in data set [4] lay in the range of 2200 to 3500 nM. At SaFtsZ [1], the “Impact on SaFtsZ polymerization (A340)” value is given as “stimulate SaFtsZ polymerization” and the “Stability” value is on record as “stable to the depolymerizing effects of GDP”. For the compound `COc1cc2cc(-c3cccc(C(C)(C)C)c3)nc(C/N=C(/C)N)c2cc1OC` [Compound 18a, N′-((3-(3-(t-butyl)phenyl)-6,7-dimethoxyisoquinolin-1-yl)methyl)acetimidamide], at SaFtsZ [1], the “Impact on SaFtsZ polymerization (A340)” value is “stimulate SaFtsZ polymerization”. Further, on SaFtsZ [5], the “Concentration dependence of the impact on SaFtsZ GTPase activity” value was “stimulate GTPase activity at lower concentrations, followed by inhibition at higher concentrations”. Turning to `COc1cc2cc(-c3cccc(C(C)(C)C)c3)nc(CN=C(N)N)c2cc1OC` [Compound 19a, 2-((3-(3-(t-Butyl)phenyl)-6,7-dimethoxyisoquinolin-1-yl)methyl)guanidine], the “Impact on SaFtsZ polymerization (A340)” value on SaFtsZ [1] is listed as “stimulate SaFtsZ polymerization”. Also, in data set [2] (compound 40 μg/mL, 37 °C), the “Impact on polymerization” value is listed as “neither 7b nor 19a exert a significant impact”.

Regarding `COc1cc2cc(-c3cccc(C(C)(C)C)c3)nc(CCN=C(N)N)c2cc1OC` [Compound 20a, 2-(2-(3-(3-(t-Butyl)phenyl)-6,7-dimethoxyisoquinolin-1-yl)ethyl)guanidine], the “Concentration dependence of the enhancement of SaFtsZ polymerization” value on SaFtsZ [1] (20, 30 and 40 μg/mL) is “enhances SaFtsZ polymerization increases with increasing compound concentration”. Also, at SaFtsZ [1], the “Impact on SaFtsZ polymerization (A340)” value is reported as “stimulate SaFtsZ polymerization” and the “Stability” value is “stable to the depolymerizing effects of GDP”. In addition, the MIC in the data set on S. aureus 8325-4 (MSSA) lay in the range of 2 to 4 µg/mL (≈ 4.92 to 9.84 µM). In the case of `COc1cc2cc(-c3cccc(-c4ccc(C(C)(C)C)cc4)c3)nc(CN=C(N)N)c2cc1OC` [Compound 21a, 2-((3-(4′-(t-Butyl)-[1,1′-biphenyl]-3-yl)-6,7-dimethoxyisoquinolin-1-yl)methyl)guanidine trifluoroacetate], the MIC in the data set with S. aureus 8325-4 (MSSA) was 2 to 4 µg/mL. For the compound `NC(=O)c1c(F)ccc(OCc2nc3cc(Cl)cnc3s2)c1F` [PC190723, reference compound], the “Impact on SaFtsZ polymerization (A340)” value at SaFtsZ [1] is listed as “stimulate SaFtsZ polymerization”.

`CN[C@H](CC(C)C)C(=O)N[C@H]1C(=O)N[C@@H](CC(N)=O)C(=O)N[C@H]2C(=O)N[C@H]3C(=O)N[C@H](C(=O)N[C@H](C(=O)O)c4cc(O)cc(O)c4-c4cc3ccc4O)[C@H](O)c3ccc(c(Cl)c3)Oc3cc2cc(c3O[C@@H]2O[C@H](CO)[C@@H](O)[C@H](O)[C@H]2O[C@H]2C[C@](C)(N)[C@H](O)[C@H](C)O2)Oc2ccc(cc2Cl)[C@H]1O` [Vancomycin, reference compound]: the “Impact on SaFtsZ polymerization (A340)” value at SaFtsZ [1] was “no impact on the polymerization of SaFtsZ”. For the same compound, the “Percent GTPase activity” value at SaFtsZ [5] (40 μg/mL, percentage of activity with vehicle (DMSO) alone, mean of two ± SD) is listed as “no significant impact”. As to `COC(=O)Nc1nc2cc(C(=O)c3cccs3)ccc2[nH]1` [nocodazole, reference compound], the “Impact on polymerization” value in data set [2] (10 μg/mL, positive control) was “produce their expected impacts on tubulin polymerization dynamics”. Take `CC(=O)O[C@H]1C(=O)[C@@]2(C)[C@H]([C@H](OC(=O)c3ccccc3)[C@]3(O)C[C@H](OC(=O)[C@H](O)[C@@H](NC(=O)c4ccccc4)c4ccccc4)C(C)=C1C3(C)C)[C@]1(OC(C)=O)CO[C@@H]1C[C@@H]2O` [paclitaxel, reference compound]: the “Impact on polymerization” value in data set [2] (25 μg/mL, positive control) was “produce their expected impacts on tubulin polymerization dynamics”.
